T cruzi inh: blocks replication of Trypanosoma cruzi; T. cruzi beta-gal in NIH3T3, luminescence, 90 h; inhibition, % (test concentration not listed); 1.4% of 300,000 active; AID 1885;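 active = mean inhibition across valid replicates above about 55%, limit read from the data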;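 note: signal also drops with host cell toxicity which is not excluded here; 0% = plate median of DMSO wells and 100% = zero luminescence signal; higher percent means less beta-gal luminescence so fewer parasites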
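System: mouse NIH/3T3 fibroblasts infected with β-gal-expressing T. cruzi Tulahuen C4 / Input: NIH/3T3 cells, 5,000 per well / Buffer or medium: Low-serum DMEM with 2% FBS / Probe or stimulus: 5000 reporter trypomastigotes per well / Schedule: ≥90 h infection period, 3 h prior cell attachment / Measured by: GalScreen luminescence, 60 min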
CSC inhib: cancer stem cell inhibition. inhibition, % at 7.5 µM. cancer stem cell-like cells viability, luminescence. AID 2717. 1.1% of 300,000 active; in the data active = inhibition above about 75%; tested in HMLE shEcad cells
Beta cell apopt: blocks beta cell apoptosis. INS-1E cytokine-induced death, ATP luminescence, 48 h; percent of positive-control rescue, neutral wells zero. protection from apoptosis, % (no concentration beside the values). 0.8% of 300,000 active. AID 435005;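 active = Every replicate reaches about 75%, or at least half do and their mean reaches it too, limit read from the data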;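 note: 0% = cytokine-treated negative control wells and 100% = positive control rescue; higher means more ATP so stronger rescue from cytokine killing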
UPR CHOP act: apoptotic UPR (CHOP) activation; CHO-CHOP luciferase reporter, luminescence; percent of tunicamycin response over DMSO baseline; activation, % at 10 µM; 0.34% of 330,000 active;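 active = at 10 µM dose, activation of 40% or more, normalized to positive control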;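 note: 100% = tunicamycin at 10 µg/mL and 0% = DMSO alone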
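Test system: CHO CHOP reporter cells. Input: 500 CHO-CHOP cells per well. Medium: F12 with 10% FBS. Technique: luciferase luminescence. Measure: percent activation relative to tunicamycin control. Dosing: 10 µM compound, 0.5% DMSO. Timing: 16-18 h cell attachment, then 6 h compound exposure, 37 °C.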
Mdm2-MdmX inh: human Mdm2/MdmX binding inhibition. O15151+Q00987. SaOS-2 split-luciferase Mdm2/MdmX complementation, luminescence. inhibition, % at 8 µM. 3% of 330,000 active;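 active = inhibition of at least 50% at 8 µM in the primary screen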
Target sequence (O15151 whole entry, looked up): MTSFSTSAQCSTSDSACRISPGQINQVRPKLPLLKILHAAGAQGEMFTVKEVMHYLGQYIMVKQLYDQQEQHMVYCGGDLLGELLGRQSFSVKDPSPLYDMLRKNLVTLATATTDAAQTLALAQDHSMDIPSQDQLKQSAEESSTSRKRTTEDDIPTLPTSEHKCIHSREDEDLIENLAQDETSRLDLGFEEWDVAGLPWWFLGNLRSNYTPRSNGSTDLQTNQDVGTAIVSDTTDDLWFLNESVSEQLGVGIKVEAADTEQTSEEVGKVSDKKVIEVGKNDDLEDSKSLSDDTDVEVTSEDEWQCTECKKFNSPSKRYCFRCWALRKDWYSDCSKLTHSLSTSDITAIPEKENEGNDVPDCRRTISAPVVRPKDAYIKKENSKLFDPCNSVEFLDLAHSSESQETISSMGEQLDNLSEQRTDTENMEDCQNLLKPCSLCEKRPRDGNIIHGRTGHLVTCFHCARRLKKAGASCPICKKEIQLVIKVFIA
Target sequence (Q00987 whole entry, looked up): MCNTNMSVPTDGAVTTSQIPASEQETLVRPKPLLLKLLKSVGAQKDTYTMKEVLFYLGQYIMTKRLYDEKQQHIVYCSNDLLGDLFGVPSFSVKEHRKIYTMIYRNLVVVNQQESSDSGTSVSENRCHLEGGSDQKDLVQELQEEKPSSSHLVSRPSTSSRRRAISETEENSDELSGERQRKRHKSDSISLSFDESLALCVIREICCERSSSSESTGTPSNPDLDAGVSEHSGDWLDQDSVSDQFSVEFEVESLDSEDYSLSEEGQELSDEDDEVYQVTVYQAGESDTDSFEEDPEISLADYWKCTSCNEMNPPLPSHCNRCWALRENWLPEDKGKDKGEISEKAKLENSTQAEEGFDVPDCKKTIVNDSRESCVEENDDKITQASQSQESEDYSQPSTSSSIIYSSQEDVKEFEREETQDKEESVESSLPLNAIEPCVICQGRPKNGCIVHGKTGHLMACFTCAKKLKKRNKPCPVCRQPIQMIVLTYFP
XBP1 UPR activ: activators of adaptive arm of unfolded protein response (XBP1); CHO-XBP1 luciferase reporter, IRE1-XBP1 UPR activation, luminescence; percent of tunicamycin response, DMSO as zero; activation, % at 20 µM; 0.33% of 330,000 active;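 active = versus positive control, 20 µM dose yields 30% or more activation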;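 note: 100% = tunicamycin at 10 µg/mL and 0% = DMSO only wells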
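Material: IRE1-XBP1 luciferase reporter CHO line / Quantity: one thousand reporter cells per well / Buffer or medium: F12 with 10% serum / Compound: 20 µM single concentration, DMSO 1% / Times: 6 h treatment, 37 °C / Detection: Steady-Glo luciferase glow luminescence, 10 min after reagent addition / Benchmarks: tunicamycin high, DMSO low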
Numbers without * were called inactive; . = not tested or not shown. Most compounds without a hit are left out; they make up all but 5% or so of the library.

SMILES	T cruzi inh	CSC inhib	Beta cell apopt	UPR CHOP act	Mdm2-MdmX inh	XBP1 UPR activ
CSc1nc(N)nc(SCC(=O)C23CC4CC(CC(C4)C2)C3)c1C#N	65*	.	11	0	21	3
CCN1CCN(c2ccc(S(=O)(=O)N3CCOCC3)cc2NC(=O)COc2ccc(F)cc2Cl)CC1	57*	4	.	-2	14	-3
O=C1CCc2cc(S(=O)(=O)Nc3ccccc3F)ccc2N1	.	-6	-1	-2	12	-3
COC(=O)C1CCN(Cc2ccc(OCCCN3CCN(c4ccc([N+](=O)[O-])cc4)CC3)cc2)CC1	61*	26	4	0	34	0
Cc1ccccc1NC(=S)N1CCN(Cc2ccc3c(c2)OCO3)CC1	13	-16	-7	9	21	-3
Cc1cc2nc(-c3ccc(SCc4ccc(C#N)cc4)nc3)[nH]c2cc1C	56*	16	9	2	19	-2
CCOC(=O)c1c(NC(=O)c2ccno2)c2cc([N+](=O)[O-])ccc2n1C	2	-8	-3	0	20	-2
CCCc1c(-c2ccc(O)cc2)nn(-c2ccc(O)cc2)c1-c1ccc(O)cc1	-4	84*	-1	2	46	-8
COCC(=O)Nc1c(C(=O)Nc2ccccc2OC)oc2ccccc12	-7	4	2	2	-1	3
COCC(=O)/C=C1\Sc2ccccc2N1C	-9	-8	-3	1	-4	0
O=C(Cn1c(NCCCO)nc2ccccc21)c1ccc(Cl)cc1	12	21	6	1	18	2
Cc1nn2c(N3CCOCC3)cc(C(C)(C)C)nc2c1-c1ccccc1	2	2	-7	1	24	-4
CN1C(=O)N(C)c2cccc3cccc1c23	-6	-8	-9	1	4	-3
CCn1c(CCl)nc2cc(S(=O)(=O)N3CCOCC3)ccc21	.	-2	-2	7	43	-4
COc1ccc(N2CCN(c3ncnc4c3[nH]c3ccccc34)CC2)cc1	7	9	102*	2	16	-1
CN(C)C/C=C/C(O)(c1ccccc1)c1ccccc1	1	.	.	-1	16	2
O=C(Nc1ccncc1)c1cccc(S(=O)(=O)N2CCN(c3ccc(F)cc3)CC2)c1	58*	7	3	2	31	1
O=[N+]([O-])c1cc(-c2nc3nc4ccccc4nc3n2CCc2ccccc2)cc([N+](=O)[O-])c1	56*	13	-5	3	-1	1
Cc1ccc2nc(Cl)c3cc(C(=O)NCCCN4CCCC4)sc3c2c1	68*	33	-3	-2	10	5
CCN(CC)C(=O)C1CCCN(C(=S)Nc2cccc3ccccc23)C1 (centres undefined)	8	16	85*	1	16	1
CCc1ccc(C(=O)C(C)OC(=O)Cn2[nH]c(=O)c3ccccc3c2=O)cc1 (centres undefined)	.	-7	0	1	-21	-1
CC(C)CN(C(=O)c1cc([N+](=O)[O-])cc([N+](=O)[O-])c1)C1CCS(=O)(=O)C1 (centres undefined)	57*	-2	-5	-1	5	1
CCN1CCN(c2cc(C)c3cc(NC(=O)Cc4ccccc4OC)ccc3n2)CC1	71*	3	1	0	21	1
CCOC(=O)C1CCCN(Cc2ccc(OCc3ccccc3)c(OC)c2)C1 (centres undefined)	63*	11	.	0	16	-2
O=c1[nH]c(/C(Cl)=C/c2cc(Cl)ccc2O)nc2cc(Cl)ccc12	-11	101*	-4	1	35	-1
SMILES	T cruzi inh	CSC inhib	Beta cell apopt	UPR CHOP act	Mdm2-MdmX inh	XBP1 UPR activ
Cc1ccccc1C(=O)NNC(=O)c1cccc(Br)c1	-18	-8	-10	-1	-6	-1
O=C(Cn1ncc(Cl)c(Cl)c1=O)NCC1CCCCC1	.	100*	-8	.	.	.
COc1ccc(C(CCN)c2ccc3c(c2)OCO3)cc1 (centres undefined)	60*	14	-1	-1	-13	-1
C#CCN(C(=O)Nc1ccccc1)c1ccccc1	-1	-14	-2	3	4	1
O=[N+]([O-])c1nn(-c2ccccc2)[n+]([O-])c1N1CCN(c2ccccc2F)CC1	57*	-7	-4	-1	-8	-2
Cn1cc(CNC(=O)c2cc(COc3ccc4c(c3)CCCC4)on2)cn1	-7	-3	4	1	2	-2
O=c1oc(-c2cccs2)nc2c1cnn2-c1ccccc1	-3	5	-11	0	5	-1
CC(C)CCn1c(=O)c2ccccc2n2c(CN3CCCC3)nnc12	2	-14	-11	5	22	-2
O=C(/C=C/c1cccs1)NNC(=O)c1ccccc1	.	.	-1	1	-1	-1
CCN1c2ccccc2N(C)C1(C)c1ccccc1 (centres undefined)	.	43	106*	.	.	.
COc1cc(OC)c(OC)cc1CN1CCCC(C(=O)c2ccccc2SC)C1 (centres undefined)	56*	-1	4	-3	0	0
NC(=S)N/N=C/c1ccc(-c2ccc(SC(F)F)cc2)o1	72*	43	14	9	1	10
C=CCn1c(=NC(=O)c2cc(-c3cccs3)nc3ccccc23)sc2cc(S(N)(=O)=O)ccc21	46	62	92*	0	28	1
O=C(/C=C/c1ccccc1)NC(=S)NNC(=O)c1cnccn1	50	87*	78*	-1	45	-2
Cc1cccc(NC(=S)N(CCc2nc3cc(C)c(C)cc3[nH]2)Cc2cccnc2)c1	79*	.	.	2	14	4
COc1ccc(Cn2c(=O)[nH]c3cc(C(=O)NCCCOC(C)C)ccc3c2=O)cc1	5	-8	2	0	6	-1
CCCN1CCC(=NNc2ccc(C(=O)O)cc2)CC1	-17	-8	-14	-1	17	-3
COc1ccc(S(=O)(=O)NC2CC2)cc1Cl	-13	-11	-2	0	23	-4
Cc1ccc(OCc2cc(C(=O)NC3CCOC3)no2)cc1C (centres undefined)	-6	-7	-1	1	22	-4
Cc1c(CC(=O)NCC(=O)O)c(=O)oc2cc3c(cc12)CCC(C)(C)O3	-3	-5	1	1	13	-4
Cc1c(C(=O)N2CCC(Cc3ccccc3)CC2)sc2ncnc(N3CCC(C)CC3)c12	72*	60	-3	-2	19	-4
